Data reported in article PMC10072318 (Bioorganic & medicinal chemistry letters, 2023).
“Also recorded” adds a separate entry of the source.

test system: S. mansoni schistosomula (post-infective larvae); test: not given; details: cited from earlier work

Row | Structure (SMILES) | Killing of S. mansoni schistosomula in vitro
1 | O=C(Nc1ccc(C(F)(F)F)c(C(F)(F)F)c1)c1cc(Cl)ccc1O [compound 1] | kill S. mansoni adults[6] and schistosomula

test system: adult S. mansoni; test: Adult S. mansoni severity score assay; assay type: cell-based, Schistosoma mansoni; details: not given
Summary of the method: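 Adult worms were exposed to the test compound at 5 μM. Responses were scored visually at 1, 5, 24 and 48 h using a constrained nomenclature of descriptors for the worm's responses to chemical insult. Each descriptor carries a value, and these values are summed into a severity score ranging from 0 (no activity) to 4 (maximum activity).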

Row | Structure (SMILES) | Time by which adult worm integrity was severely compromised [h]
2 | O=C(Nc1ccc(Cl)c(Cl)c1)c1ccc(C(F)(F)F)cc1 [compound 9] | ≤ 1
3 | O=C(Nc1cccc(C(F)(F)F)c1)c1ccc(C(F)(F)F)cc1 [compound 11] | ≤ 1

same assay, conditions: 5 μM, SAR discussion

Row | Structure (SMILES) | Antischistosomal activity in words
4 | Cc1ccc(NC(=O)c2ccc(C(F)(F)F)cc2)cc1C [compound 7] | retains substantial potency
5 | O=C(Nc1ccc(F)c(F)c1)c1ccc(F)cc1 [compound 13] | activity was essentially compromised
6 | O=C(Nc1cccc(C(F)(F)F)c1)c1ccccc1 [compound 15] | abolished activity
7 | Cc1ccc(NC(=O)c2ccccc2)cc1C [compound 14] | abolished activity
8 | O=C(Nc1ccc(Cl)c(Cl)c1)c1ccccc1 [compound 25] | some activity was retained
9 | O=C(Nc1ccccc1)c1ccc(C(F)(F)F)cc1 [compound 6] | inactive
10 | O=C(Nc1cccc(C(F)(F)F)c1)c1ccc(F)cc1 [compound 16] | activity was essentially abolished
11 | COc1ccc(NC(=O)c2ccc(C(F)(F)F)cc2)cc1OC [compound 8] | inactive; also recorded: eliminated activity
12 | O=C(Nc1ccc(Cl)nn1)c1cccc(F)c1 [compound 31, N-(6-chloropyridazin-3-yl)-3-fluorobenzamide] | inactive
13 | N#Cc1ccc(C(=O)Nc2cccc(C(F)(F)F)c2)cc1 [compound 18] | abolished activity
14 | O=C(Nc1ccccc1)c1ccc(F)cc1 [compound 23] | inactive

test system: S. mansoni adults; test: not given; details: cited from earlier work

Row | Structure (SMILES) | Killing of S. mansoni adults in vitro
15 | O=C(Nc1ccc(C(F)(F)F)c(C(F)(F)F)c1)c1cc(Cl)ccc1O [compound 1] | kill S. mansoni adults
